≈ marks a conversion by molar mass, not a printed value.
Legend:
[1] = tested on: Staphylococcus aureus; experiment: Antibacterial activity against Staphylococcus aureus ATCC 6538 after 24 hrs by micro dilution method; type: functional; settings: ATCC 6538, 24 h
Outline: (§1)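 Microdilution MIC in 96-well plates. Bacterial suspensions adjusted in sterile saline to 1.0 × 10^5 CFU/ml, giving 1.0 × 10^4 cfu per well in LB broth. Compounds tested at up to 1 mg/ml. Plates incubated 24 h. MIC taken as the lowest concentration with no visible growth under a binocular microscope. OD at 655 nm was also read against a blank and the positive control. Streptomycin and ampicillin were the positive controls.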

[2] = tested on: Bacillus cereus; experiment: Antibacterial activity against Bacillus cereus clinical isolate after 24 hrs by micro dilution method; type: functional; outline: as §1
[3] = tested on: Micrococcus flavus; experiment: Antibacterial activity against Micrococcus flavus ATCC 10240 after 24 hrs by micro dilution method; type: functional; settings: ATCC 10240, 24 h; outline: as §1
[4] = tested on: Listeria monocytogenes; experiment: Antibacterial activity against Listeria monocytogenes NCTC 7973 after 24 hrs by micro dilution method; type: functional; settings: NCTC 7973, 24 h; outline: as §1
[5] = tested on: Pseudomonas aeruginosa; experiment: Antibacterial activity against Pseudomonas aeruginosa ATCC 27853 after 24 hrs by micro dilution method; type: functional; settings: ATCC 27853, 24 h; outline: as §1
[6] = tested on: Enterobacter cloacae; experiment: Antibacterial activity against Enterobacter cloacae human isolate after 24 hrs by micro dilution method; type: functional; outline: as §1
[7] = tested on: Salmonella typhimurium; experiment: Antibacterial activity against Salmonella Typhimurium ATCC 13311 after 24 hrs by micro dilution method; type: functional, Salmonella enterica subsp. enterica serovar Typhimurium; settings: Salmonella enterica, ATCC 13311, 24 h; outline: as §1
[8] = tested on: Escherichia coli; experiment: Antibacterial activity against Escherichia coli ATCC 35210 after 24 hrs by micro dilution method; type: functional; settings: ATCC 35210, 24 h; outline: as §1
[9] = tested on: Staphylococcus aureus; experiment: Antibacterial activity against Staphylococcus aureus ATCC 6538 treated for 24 hrs followed by sub-cultivated for 72 hrs by micro dilution method; type: functional
Outline: (§2)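 2 µl from each well was serially subcultured into 100 µl fresh broth per well and incubated a further 72 h. MBC is the lowest concentration with no visible growth, taken as 99.5% killing of the original inoculum. Streptomycin and ampicillin were the positive controls.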

[10] = tested on: Bacillus cereus; experiment: Antibacterial activity against Bacillus cereus clinical isolate treated for 24 hrs followed by sub-cultivated for 72 hrs by micro dilution method; type: functional; outline: as §2
[11] = tested on: Micrococcus flavus; experiment: Antibacterial activity against Micrococcus flavus ATCC 10240 treated for 24 hrs followed by sub-cultivated for 72 hrs by micro dilution method; type: functional; outline: as §2
[12] = tested on: Listeria monocytogenes; experiment: Antibacterial activity against Listeria monocytogenes NCTC 7973 treated for 24 hrs followed by sub-cultivated for 72 hrs by micro dilution method; type: functional; outline: as §2
[13] = tested on: Pseudomonas aeruginosa; experiment: Antibacterial activity against Pseudomonas aeruginosa ATCC 27853 treated for 24 hrs followed by sub-cultivated for 72 hrs by micro dilution method; type: functional; outline: as §2
[14] = tested on: Enterobacter cloacae; experiment: Antibacterial activity against Enterobacter cloacae human isolate treated for 24 hrs followed by sub-cultivated for 72 hrs by micro dilution method; type: functional; outline: as §2
[15] = tested on: Salmonella typhimurium; experiment: Antibacterial activity against Salmonella Typhimurium ATCC 13311 treated for 24 hrs followed by sub-cultivated for 72 hrs by micro dilution method; type: functional, Salmonella enterica subsp. enterica serovar Typhimurium; settings: Salmonella enterica; outline: as §2
[16] = tested on: Escherichia coli; experiment: Antibacterial activity against Escherichia coli ATCC 35210 treated for 24 hrs followed by sub-cultivated for 72 hrs by micro dilution method; type: functional; outline: as §2
[17] = tested on: Talaromyces funiculosus; experiment: Antifungal activity against Penicillium funiculosum ATCC 36839 after 72 hrs by serial dilution method; type: functional; settings: ATCC 36839, 72 h
Outline: (§3)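 Modified microdilution MIC. Spores were washed from malt agar cultures with sterile 0.85% saline containing 0.1% Tween 80 and adjusted to about 1.0 × 10^5 per 100 µl well in malt broth. Compounds were dissolved in DMSO (1 mg/ml). Plates incubated 72 h at 28 °C. MIC is the lowest concentration with no visible growth under a binocular microscope. Bifonazole and ketoconazole were the references.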

[18] = tested on: Penicillium ochrochloron; experiment: Antifungal activity against Penicillium ochrochloron ATCC 9112 after 72 hrs by serial dilution method; type: functional; settings: ATCC 9112, 72 h; outline: as §3
[19] = tested on: Trichoderma viride; experiment: Antifungal activity against Trichoderma viride IAM 5061 after 72 hrs by serial dilution method; type: functional; settings: IAM 5061, 72 h; outline: as §3
[20] = tested on: Aspergillus fumigatus; experiment: Antifungal activity against Aspergillus fumigatus human isolate after 72 hrs by serial dilution method; type: functional; outline: as §3
[21] = tested on: Aspergillus niger; experiment: Antifungal activity against Aspergillus niger ATCC 6275 after 72 hrs by serial dilution method; type: functional; settings: ATCC 6275, 72 h; outline: as §3
[22] = tested on: Aspergillus flavus; experiment: Antifungal activity against Aspergillus flavus ATCC 9643 after 72 hrs by serial dilution method; type: functional; settings: ATCC 9643, 72 h; outline: as §3
[23] = tested on: Aspergillus versicolor; experiment: Antifungal activity against Aspergillus versicolor ATCC 11730 after 72 hrs by serial dilution method; type: functional; settings: ATCC 11730, 72 h; outline: as §3
[24] = tested on: Fulvia fulva; experiment: Antifungal activity against Fulvia fulva after 72 hrs by serial dilution method; type: functional; outline: as §3
[25] = tested on: Talaromyces funiculosus; experiment: Antifungal activity against Penicillium funiculosum ATCC 36839 treated for 72 hrs followed by sub-cultivated for 5 days by serial dilution method; type: functional
Outline: (§4)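 MFC obtained after the 72 h, 28 °C malt-broth microdilution (spore inoculum about 1.0 × 10^5 per well, compounds from 1 mg/ml DMSO). 2 µl was serially subcultured into 100 µl broth per well and incubated a further 5 days at 28 °C. MFC is the lowest concentration with no visible growth, taken as 99.5% killing of the original inoculum.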

[26] = tested on: Penicillium ochrochloron; experiment: Antifungal activity against Penicillium ochrochloron ATCC 9112 treated for 72 hrs followed by sub-cultivated for 5 days by serial dilution method; type: functional; outline: as §4
[27] = tested on: Trichoderma viride; experiment: Antifungal activity against Trichoderma viride IAM 5061 treated for 72 hrs followed by sub-cultivated for 5 days by serial dilution method; type: functional; outline: as §4
[28] = tested on: Aspergillus fumigatus; experiment: Antifungal activity against Aspergillus fumigatus human isolate treated for 72 hrs followed by sub-cultivated for 5 days by serial dilution method; type: functional; outline: as §4
[29] = tested on: Aspergillus niger; experiment: Antifungal activity against Aspergillus niger ATCC 6275 treated for 72 hrs followed by sub-cultivated for 5 days by serial dilution method; type: functional; outline: as §4
[30] = tested on: Aspergillus flavus; experiment: Antifungal activity against Aspergillus flavus ATCC 9643 treated for 72 hrs followed by sub-cultivated for 5 days by serial dilution method; type: functional; outline: as §4
[31] = tested on: Aspergillus versicolor; experiment: Antifungal activity against Aspergillus versicolor ATCC 11730 treated for 72 hrs followed by sub-cultivated for 5 days by serial dilution method; type: functional; outline: as §4
[32] = tested on: Fulvia fulva; experiment: Antifungal activity against Fulvia fulva treated for 72 hrs followed by sub-cultivated for 5 days by serial dilution method; type: functional; outline: as §4

| Compound | MIC [1] [µM] | MIC [2] [µM] | MIC [3] [µM] | MIC [4] [µM] | MIC [5] [µM] | MIC [6] [µM] | MIC [7] [µM] | MIC [8] [µM] | MBC [9] [µM] | MBC [10] [µM] | MBC [11] [µM] | MBC [12] [µM] | MBC [13] [µM] | MBC [14] [µM] | MBC [15] [µM] | MBC [16] [µM] | MIC [17] [µM] | MIC [18] [µM] | MIC [19] [µM] | MIC [20] [µM] | also measured |
| --- | --- | --- | --- | --- | --- | --- | --- | --- | --- | --- | --- | --- | --- | --- | --- | --- | --- | --- | --- | --- | --- |
| CCCCn1c(Cc2cc(OC)c(OC)cc2S(=O)(=O)N(C)C)n[nH]c1=O | 250 (≈ 99.6 µg/mL) | 250 (≈ 99.6 µg/mL) | 630 (≈ 251 µg/mL) | 380 (≈ 151 µg/mL) | 380 (≈ 151 µg/mL) | 500 (≈ 199 µg/mL) | 500 (≈ 199 µg/mL) | 130 (≈ 51.8 µg/mL) | 500 (≈ 199 µg/mL) | 760 (≈ 303 µg/mL) | 630 (≈ 251 µg/mL) | 380 (≈ 151 µg/mL) | 380 (≈ 151 µg/mL) | 760 (≈ 303 µg/mL) | 760 (≈ 303 µg/mL) | 250 (≈ 99.6 µg/mL) | 130 (≈ 51.8 µg/mL) | 130 (≈ 51.8 µg/mL) | 30 (≈ 12 µg/mL) | 250 (≈ 99.6 µg/mL) | MIC [21]: 130 µM (≈ 51.8 µg/mL); MIC [22]: 130 µM (≈ 51.8 µg/mL); MIC [23]: 130 µM (≈ 51.8 µg/mL); MIC [24]: 250 µM (≈ 99.6 µg/mL); MFC [25]: 250 µM (≈ 99.6 µg/mL); MFC [26]: 380 µM (≈ 151 µg/mL); MFC [27]: 60 µM (≈ 23.9 µg/mL); MFC [28]: 250 µM (≈ 99.6 µg/mL); MFC [29]: 380 µM (≈ 151 µg/mL); MFC [30]: 380 µM (≈ 151 µg/mL); MFC [31]: 380 µM (≈ 151 µg/mL); MFC [32]: 250 µM (≈ 99.6 µg/mL) |
| COc1cc(Cc2n[nH]c(=S)n2C(C)(C)C)c(S(=O)(=O)N(C)C)cc1OC | 240 (≈ 99.5 µg/mL) | 240 (≈ 99.5 µg/mL) | 240 (≈ 99.5 µg/mL) | 240 (≈ 99.5 µg/mL) | 240 (≈ 99.5 µg/mL) | 240 (≈ 99.5 µg/mL) | 240 (≈ 99.5 µg/mL) | 240 (≈ 99.5 µg/mL) | 420 (≈ 174 µg/mL) | 480 (≈ 199 µg/mL) | 420 (≈ 174 µg/mL) | 420 (≈ 174 µg/mL) | 420 (≈ 174 µg/mL) | 420 (≈ 174 µg/mL) | 420 (≈ 174 µg/mL) | 420 (≈ 174 µg/mL) | 120 (≈ 49.7 µg/mL) | 120 (≈ 49.7 µg/mL) | 240 (≈ 99.5 µg/mL) | 20 (≈ 8.29 µg/mL) | MIC [21]: 240 µM (≈ 99.5 µg/mL); MIC [22]: 240 µM (≈ 99.5 µg/mL); MIC [23]: 240 µM (≈ 99.5 µg/mL); MIC [24]: 240 µM (≈ 99.5 µg/mL); MFC [25]: 240 µM (≈ 99.5 µg/mL); MFC [26]: 360 µM (≈ 149 µg/mL); MFC [27]: 240 µM (≈ 99.5 µg/mL); MFC [28]: 120 µM (≈ 49.7 µg/mL); MFC [29]: 360 µM (≈ 149 µg/mL); MFC [30]: 360 µM (≈ 149 µg/mL); MFC [31]: 360 µM (≈ 149 µg/mL); MFC [32]: 240 µM (≈ 99.5 µg/mL) |
